Bioassay records: PubChem BioAssay, SRMLSC
The entries come from a sample that favours hits as a whole.
PTEN del growth: growth suppression of PTEN-null HCT116, primary screen, cell-based, CellTiter-Glo | HCT116 PTEN-null viability, 60 h; hits give low values | 140,000 tested, 1.2% active | viability, % at 10 µM | AID 827, 2007;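 active means viability at or below a set limit, 4 SD under the median of all tested compounds, cut at about 3.7% in these data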;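 further: PTEN knockout HCT116 line with beta catenin targeted HCT116 as companion control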
HCT116 bCat-KO: primary screen for growth suppressors in beta-catenin knockout HCT116 cells (colon tumor, human). AID 818, 2007. HCT116 beta-catenin knockout viability, CellTiter-Glo, 60 h; hits give low values. viability, % at 10 µM. 140,000 tested, 1.5% active;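 active means viability at or under a set limit, the compound median less 4 SD, cut at about 6% in these data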
H69AR inhibit: proliferation blockers of H69AR lung cancer cells, primary screen, cell-based, human, 86K library. H69AR lung tumor viability, ATP luminescence, 72 h; hits give low values. viability, % at 10 µM. 85,000 tested, 6% active;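 active means viability at or below 40%; inactive means viability above 40%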;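 further: multidrug resistant small cell line overexpressing MRP-1 efflux transporter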
Lung fibro prol: antiproliferative effect on LL 47 fibroblasts – human, LL 47 cells, CellTiter-Glo luminescence, primary screen. LL 47 human lung fibroblast viability, ATP luminescence; hits give low values. viability, % at 10 µM. 85,000 tested, 1.1% active. AID 719, 2007;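 active means viability at or below 50% in the single dose screen; inactive means viability above 50%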;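 further: compound exposure lasted 72 h before the ATP readout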
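Material: human LL 47 lung fibroblast cells; quantity: 1,150 cells/well; medium: IMEM plus 15% FBS; doses: 0.1% DMSO in all compound wells; timing: overnight attachment after seeding, then 72 h compound exposure at 37 °C; detection: CellTiter-Glo luminescence; measure: % viability of median cell-only signal; controls: cell-only wells, no compound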
HUVEC prolif 384: inhibitors of HUVEC proliferation, primary screen, cell-based, 384-well | CellTiter-Glo luminescence, 72 h; hits give low values | viability, % at 10 µM (by protocol) | 86,000 tested, 1.1% active;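 active means viability at or below 30%; inactive means viability above 30%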
Hits are given with their value; - = inactive; . = no result given.

SMILES	PTEN del growth	HCT116 bCat-KO	H69AR inhibit	Lung fibro prol	HUVEC prolif 384
COc1ccc(/C=C/C(=O)c2cc(F)ccc2OC(=O)c2ccc(OC)c(OC)c2)cc1OC	3.3	2.9	.	.	.
COCCCN(C(=O)c1ccco1)c1nc(-c2cc(OC)ccc2OC)cs1	-	-	-	-	-
Oc1[nH]c2ccccc2c1N=Nc1nc2ccccc2s1	1.6	1.3	.	.	.
Cc1nn(-c2nc3ccccc3s2)c(N)c1Sc1ccc(F)cc1	-	-	9.7	17.8	-
CCOC(=O)c1cnc(SCC(=O)Nc2sc(C)c(C)c2C#N)nc1N	3.1	2.8	-	-	-
CCN(C(=O)CN1CCOCC1)C1(C)C(=O)c2ccccc2C1=O	-	-	.	.	.
CN(C)CCCN(C(=O)c1ccc2c(c1)CCCC2)c1nc2c(F)cccc2s1	-	-	.	.	.
CCCn1c(=O)c(C(=O)Nc2nnc(CC)s2)c(O)c2ccccc21	.	.	23	-	-
COc1ccc(-c2nnc(SCC(=O)c3[nH]c(C)c(C(C)=O)c3C)o2)cc1	-	-	5.3	-	-
COc1ccc2cc(CN(C(=O)Nc3ccccc3OC)C3CCCC3)c(=O)[nH]c2c1	-	-	25	-	-
COc1ccc(N=Cc2sc3ccccc3c2Cl)cc1	-	-	.	.	.
Clc1ccccc1N/N=C/c1ccc2c(c1)OCO2	-	-	.	.	.
CC(C)(C)c1ccc(C(=O)NNC(=O)c2ccc(Cl)cc2)cc1	-	-	.	.	.
Cn1c(C(=O)N2CCCC2)cc2c(=O)n(C)c3ccccc3c21	-	-	-	-	-
CCOc1cc(/C=C2\CCC/C(=C\c3cc(Cl)c(O)c(OCC)c3)C2=O)cc(Cl)c1O	1.7	2.0	.	.	.
COc1ccc(-c2cc(C#N)nc(Oc3ccc(Cl)cc3)n2)cc1	-	-	.	.	.
O=c1cc(-c2c(F)c(F)c(F)c(F)c2F)oc2ccccc12	.	2.2	.	.	.
Cc1cc(=O)[nH]c2ccc(Cl)cc12	-	-	-	-	24
O=C(/C=C/c1ccc(Cl)c([N+](=O)[O-])c1)Nc1ccc(N2CCCC2)cc1	-	-	.	.	.
CC1CCCN(C(=S)NCc2ccccc2)C1 (stereo not drawn)	-	-	.	.	.
Cc1ccc(C(C)C)c(OCc2nnc(SCC(=O)Nc3ncc(C)s3)n2C)c1	-	-	9.8	-	-
O=C(NC1CCCCC1)c1cc([N+](=O)[O-])[nH]n1	-	-	.	.	.
COc1cccc(N(C(=O)CCl)C(C(=O)NCCc2ccccc2)c2cccs2)c1 (stereo not drawn)	1.2	2.4	.	.	.
CC1Nc2ccccc2C(=O)N1NS(=O)(=O)c1ccccc1 (stereo not drawn)	-	-	.	.	.
O=C(NCCc1ccccc1)c1c(O)c2cccc3c2n(c1=O)CC3	-	-	-	-	-
SMILES	PTEN del growth	HCT116 bCat-KO	H69AR inhibit	Lung fibro prol	HUVEC prolif 384
O=C(CSc1nnc2n1CCCN2C(=S)Nc1ccc(Cl)cc1)c1ccccc1	-	-	26	-	-
CCn1c(SCC(=O)Nc2nc(-c3ccc(C)cc3)cs2)nnc1-c1ccccc1O	-	-	29.4	-	-
COc1ccc(C(=O)Nc2ccc(/C(C)=N/NC(=O)c3ccccc3O)cc2)cc1OC	-	-	.	.	.
Cc1cc(C(=O)CSc2n[nH]c(N)n2)c(C)n1-c1ccccc1	-	-	.	.	.
COc1cc(/C=N/NC(=O)CCn2c3ccccc3c3ccccc32)cc(OC)c1OC	-	-	.	.	.
CCn1c(SCC(=O)c2ccccc2)nnc1-c1cccs1	-	-	-	-	-
COc1cccc(-c2nn(-c3ccccc3)cc2C(=O)Nc2nccs2)c1	-	-	35.7	-	-
CC(=O)Oc1cc2c(C(=O)NCCCN3CCOCC3)c(C)oc2c2ccccc12	1.4	0.9	-	4.3	4.5
c1ccc(COc2ccc(OCCN3CCCCC3)cc2)cc1	-	-	.	.	.
O=C(CSc1cccc[n+]1[O-])c1cc2ccccc2o1	2.7	4.7	-	-	-
CCCN1C(=O)C(Cc2nc3ccccc3c(=O)n2C)c2ccccc21 (stereo not drawn)	-	-	33.4	-	-
CC1CCC(C(C)C)C2=C1C(C#N)(C#N)C(C#N)(C#N)C(c1ccccc1)N2 (stereo not drawn)	-	-	0.0	32.4	27.9
COc1ccc(C(=O)/C=C/c2cccs2)c(OC(=O)c2cccc([N+](=O)[O-])c2)c1	-	-	.	.	.
CCOC(=O)C1C(c2ccc(O)c(O)c2)NC(=S)NC1(O)C(F)(F)F (stereo not drawn)	-	-	.	.	.
CCNC(=S)N/N=C/c1cn(Cc2ccc(F)cc2)c2ccccc12	-	-	.	.	.
Clc1ccc(-n2nnnc2-c2ccccc2)cc1	-	-	-	-	-
CC(C)Cc1nc2ccccc2n1CCc1ccccc1	-	-	.	.	.
O=C1c2ccccc2-c2nnc(-c3ccccc3)cc21	-	-	.	.	.
COc1ccc(/C=N/NC(=O)c2nc(Cl)c(Cl)c(N)c2Cl)cc1COc1ccccc1F	-	-	.	.	.
COc1ccc(O)c(C2=Nc3ccccc3N=C(c3cccs3)C2)c1	-	-	.	.	.
COc1ccc(C(=O)NC(=O)Nc2cc(C)ccn2)cc1	-	-	40	-	-
Cc1ccc(Cn2ccc(NC(=O)c3cc4nc(-c5ccco5)cc(C(F)(F)F)n4n3)n2)cc1	-	-	35	-	-
COc1cccc(C2CC(c3ccccc3)Nc3ncnn32)c1 (stereo not drawn)	-	-	-	-	-
COc1ccc(-c2csc(Nc3ncccc3C)n2)cc1OC	-	-	-	-	-
COc1ccc(CCn2c(-c3ccco3)nc3nc4ccccc4nc32)cc1	-	-	-	-	-
SMILES	PTEN del growth	HCT116 bCat-KO	H69AR inhibit	Lung fibro prol	HUVEC prolif 384
CCC(=O)Nc1ccc(Nc2nc(C)c([N+](=O)[O-])c(Nc3ccc(NC(=O)CC)cc3)n2)cc1	-	-	.	.	.
Cc1nc(Cl)c(C(=O)NC(=O)Nc2cccc(C(F)(F)F)c2)c(C)c1[N+](=O)[O-]	-	-	6.7	-	-
COc1cc2c(cc1OC)C(c1ccccc1)N(C(=O)CCl)CC2 (stereo not drawn)	2.0	1.9	.	.	.
CC1CC(C)CN(C(=O)c2ccc3c(=O)n(Cc4ccc5c(c4)OCO5)c(=S)[nH]c3c2)C1 (stereo not drawn)	-	-	-	-	-
CCN(CC)CCn1c2ccccc2c2cnc(N)c(C#N)c21	-	4.3	29	22	-
Cc1cc(C)c2oc(-c3ccc(Cl)c(NC(=O)c4ccc(C#N)cc4F)c3)nc2c1	-	-	22	20	-
COc1cc(C(=O)Nc2ccncc2)cc(OC)c1OC	-	-	-	-	-
CCOC(=O)c1cc(-c2ccccc2)nc2c1c(C)nn2-c1ccccn1	-	-	-	-	-
COc1ccc(Nc2ncnc3c2oc2ccccc23)cc1	-	-	39	-	-
